A short description of experiment [1]: Cytotoxicity against human HL60 cells assessed as reduction in cell viability after 72 hrs by MTT assay. It counts as functional, cell-based. The settings on record: HL-60, 72 h. An outline of the steps:
(§1)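 Cytotoxicity was tested against the HL-60 human leukemia and A-549 human lung adenocarcinoma lines, with adriamycin as the positive control. Potency was expressed as IC50.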

Experiment [2] is described as follows: Cytotoxicity against human A549 cells assessed as reduction in cell viability incubated for 72 hrs by SRB assay. The settings on record: A549, 72 h. It counts as functional, cell-based. In short, it runs like this:
as §1
On the technique in general: Sulforhodamine B stains cellular protein and so reports cell mass.

The target of experiment [3] is T1, Tyrosine-protein phosphatase non-receptor type 1 (Homo sapiens, UniProt P18031).
T1 sequence (P18031 whole entry): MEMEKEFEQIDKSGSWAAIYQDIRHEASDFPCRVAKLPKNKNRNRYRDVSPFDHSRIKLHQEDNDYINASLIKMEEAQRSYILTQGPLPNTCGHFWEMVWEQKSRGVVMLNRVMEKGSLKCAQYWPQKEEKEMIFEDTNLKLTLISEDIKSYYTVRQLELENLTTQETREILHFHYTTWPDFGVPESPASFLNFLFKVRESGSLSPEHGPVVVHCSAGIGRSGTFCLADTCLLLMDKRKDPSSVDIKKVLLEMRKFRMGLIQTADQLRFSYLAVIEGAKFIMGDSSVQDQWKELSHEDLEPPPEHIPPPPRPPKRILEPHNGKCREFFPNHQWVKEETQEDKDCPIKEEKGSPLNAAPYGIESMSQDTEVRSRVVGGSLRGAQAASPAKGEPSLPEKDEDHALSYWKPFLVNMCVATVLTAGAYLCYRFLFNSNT
The experiment is described as follows: Inhibition of PTP1B (unknown origin) using pNPP as substrate after 3 mins by colorimetric analysis.

In the case of `CC(C)C[C@H](c1c(O)c(C=O)c(O)c(C=O)c1O)[C@@]1(C)CC[C@H]2C1=C[C@H](C(C)(C)O)CC[C@H]2C`, the IC50 in experiment [1] and in experiment [2] was above 10 µM in each case.
As to `CC(C)C[C@@H](c1c(O)c(C=O)c(O)c(C=O)c1O)[C@@]1(C)CC[C@@H]2[C@@H]1[C@H]1[C@@H](CC[C@@]2(C)O)C1(C)C` [MACROCARPAL A], the IC50 in experiment [1] and in experiment [2] was above 10 µM throughout.
For the molecule `CC(C)C[C@H](c1c(O)c(C=O)c(O)c(C=O)c1O)[C@@]1(C)CC[C@@H]2[C@@H]1[C@H]1[C@@H](CC[C@@]2(C)O)C1(C)C` [MACROCARPAL B], the half-inhibitory concentration (IC50) in experiment [1] and in experiment [2] was above 10 µM throughout.
Consider `CC(C)CC(c1c(O)c(C=O)c(O)c(C=O)c1O)[C@@]1(C)CC[C@H]2C1=C[C@H](C(C)(C)O)CC[C@H]2C` (some centres not stated), for which the IC50 in experiment [1] and in experiment [2] was above 10 µM in each case.
For the molecule `CC(C)C[C@H](c1c(O)c(C=O)c(O)c(C=O)c1O)[C@H]1CC[C@@H](C)[C@@]2(C)C1=CC[C@@H]1[C@H]2C1(C)C`, in experiment [3], the IC50 – broadly, the concentration that inhibits the measured activity by half – came out at 1.3 µM.
`C=C(C)[C@@H]1C=C2[C@@H](C)CC[C@@H]([C@@H](CC(C)C)c3c(O)c(C=O)c(O)c(C=O)c3O)[C@]2(C)CC1` displayed an IC50 in experiment [3] of 2.9 µM.
For `CC(C)C[C@H](c1c(O)c(C=O)c(O)c(C=O)c1O)[C@@]1(C)CC=C2[C@H](C)CC[C@@H]3[C@H]([C@@H]21)C3(C)C`, the 50% inhibitory concentration (IC50) in experiment [3] is 3 µM; in experiment [1], above 10 µM; in experiment [2], above 10 µM.
Take `CC(C)CC(=O)c1c(O)c(C=O)c(O)c(C[C@@]2(C)CC[C@H]3C2=C[C@H](C(C)(C)O)CC[C@H]3C)c1O`: the IC50 in experiment [3] is 4.3 µM; in experiment [1] it was above 10 µM; in experiment [2] it was above 10 µM.
Regarding `CC(C)CC(c1c(O)c(C=O)c(O)c(C=O)c1O)C1CC[C@@H](C)C2=C[C@H](C(C)(C)O)CC[C@]21C` (some centres not stated), the IC50 in experiment [1] and in experiment [2] was above 10 µM each time.
As to `CO[C@]1(C)CC[C@@H]2[C@H]([C@H]3[C@H]1CC[C@]3(C)[C@@H](CC(C)C)c1c(O)c(C=O)c(O)c(C=O)c1O)C2(C)C`, the IC50 in experiment [3] is 4.1 µM; in experiment [1] it was above 10 µM; in experiment [2], above 10 µM.
Regarding `CC1=C2CC[C@](C)([C@@H](CC(C)C)c3c(O)c(C=O)c(O)c(C=O)c3O)[C@H]2[C@H]2[C@@H](CC1)C2(C)C`, the values for the IC50 in experiment [3], in experiment [1] and in experiment [2] were 4.5 µM, above 10 µM and above 10 µM, respectively.
For the molecule `CC(C)C[C@@H](c1c(O)c(C=O)c(O)c(C=O)c1O)[C@@H]1CC[C@@](C)(O)[C@@H]2[C@@H]3[C@H](CC[C@]21C)C3(C)C`, the IC50 in experiment [1] and in experiment [2] was above 10 µM each time.
Turning to `CC(=O)CC[C@@H]1[C@H]([C@H]2C(=O)CC[C@]2(C)[C@H](CC(C)C)c2c(O)c(C=O)c(O)c(C=O)c2O)C1(C)C`, the IC50 in experiment [1] and in experiment [2] was above 10 µM in each case.
`CC(C)C[C@@H](c1c(O)c(C=O)c(O)c(C=O)c1O)[C@@]1(C)CC[C@@H]2[C@@H]1[C@H]1[C@@H](CC[C@]2(C)O)C1(C)C`: the IC50 in experiment [3] is 5.6 µM; in experiment [1], above 10 µM; in experiment [2], above 10 µM.
Regarding `CC(C)C[C@@H](c1c(O)c(C=O)c(O)c(C=O)c1O)[C@H]1CC[C@@H](C)[C@@]2(C)C1=CC[C@@H]1[C@H]2C1(C)C`, in experiment [3], the IC50 amounted to 4.3 µM.
Consider `C=C1CC[C@@H]2[C@H]([C@H]3[C@H]1CC[C@]3(C)[C@@H](CC(C)C)c1c(O)c(C=O)c(O)c(C=O)c1O)C2(C)C` [MACROCARPAL C], for which the 50% inhibitory concentration (IC50) in experiment [1] and in experiment [2] was above 10 µM each time.
`CC(C)C[C@H](c1c(O)c(C=O)c(O)c(C=O)c1O)[C@@H]1CC[C@@](C)(O)[C@@H]2[C@@H]3[C@H](CC[C@]21C)C3(C)C`: the IC50 in experiment [1] and in experiment [2] was above 10 µM throughout.
For the molecule `CC(C)C[C@@H](c1c(O)c(C=O)c(O)c(C=O)c1O)[C@@]1(C)CCC2=C1[C@H]1[C@@H](CC[C@H]2C)C1(C)C`, the IC50 is 1.6 µM in experiment [3], above 10 µM in experiment [1] and above 10 µM in experiment [2].
With `CC(C)C[C@@H](c1c(O)c(C=O)c(O)c(C=O)c1O)[C@@]1(C)CC=C2[C@H](C)CC[C@@H]3[C@H]([C@@H]21)C3(C)C`, the concentration for half-maximal inhibition (IC50) was 1.8 µM in experiment [3], above 10 µM in experiment [1] and above 10 µM in experiment [2].

Source of the values: ChEMBL document CHEMBL3853289, “Eucarobustols A-I, Conjugates of Sesquiterpenoids and Acylphloroglucinols from Eucalyptus robusta” (J Nat Prod, 2016).
